The term IC50 denotes the concentration that inhibits the measured activity by half. One may read the inhibition in vivo as the percentage by which the read-out fell short of the control. Low values mean little suppression, high ones strong suppression. Usually inhibition stands for the drop in the measured response relative to a control, in per cent. Low readings indicate a weak effect, high ones a strong effect.

The values that follow come from ChEMBL document CHEMBL1156742, “Fluorinated rhodacyanine (SJL-01) possessing high efficacy for visceral leishmaniasis (VL)” (J Med Chem, 2010).

Data set [1] can be described thus: Selectivity ratio of IC50 for rat L6 cells to IC50 for Leishmania donovani MHOM/ET/67/L82. Conditions: for selectivity ratio: L6 cells, read-out: Ratio IC50; for Ratio IC50: l6. Type of data set: ADME, cell-based. The gist of the method:
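Ratio of the L-6 cytotoxicity IC50 to the IC50 against axenic L. donovani amastigotes.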

The subject of the next data set is L6. Nature of the data set: Cytotoxicity against rat L6 cells after 72 hrs by Alamar blue assay. The data set is classed as cell-based. The gist of the method: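 L-6 myoblasts were grown in RPMI 1640 with L-glutamine and 10% FBS at 37 °C, 5% CO2, seeded at 4×10^4 cells/well. After 24 h they were given serial drug dilutions for 72 h. Alamar blue was added for 2 h, and fluorescence read at ex 536/em 588 nm to give IC50.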
Background: Resazurin is reduced to fluorescent resorufin, in cell work by metabolically active cells.

The subject of data set [2] is Leishmania donovani. As to the kind of experiment: Antileishmanial activity against Leishmania donovani MHOM/ET/67/L82 amastigotes infected in syrian golden hamster spleen after 72 hrs. The data set is classed as functional, organism-based. The essentials:
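Hamster-maintained spleen amastigotes were grown axenically at 37 °C, 5% CO2 in Cunningham SM medium, pH 5.4, with 10% FBS. 10^5 amastigotes per well were exposed to serial drug dilutions for 72 h. Alamar blue (resazurin) was added for 2 h more, and fluorescence read at ex 536/em 588 nm. IC50 was taken from the sigmoidal inhibition curve versus control.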

The test system of data set [3] is Leishmania donovani. Nature of the data set: Antileishmanial activity against Leishmania donovani MHOM/ET/67/L82 infected in NMRI mouse macrophage assessed as reduction in parasite burden after 4 days by Giemsa staining. The note with it: MHOM/ET/67/L82, 4 days.
Data set [4] relates to Leishmania donovani. Nature of the data set: Antileishmanial activity against Leishmania donovani MHOM/ET/67/HU3 infected in BALB/c mouse at 50 mg/kg, ip for 5 days from day 7 postinfection measured after 14 days by Giemsa staining. Type of data set: functional. The note with it: MHOM/ET/67/HU3, ip, route intraperitoneal. The essentials:
(§1)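 Female SPF BALB/c mice (6-8 weeks, ~20 g) infected iv via tail vein on day 0 with 1.5×10^7 hamster-spleen-derived amastigotes. Groups of five mice were treated once daily starting day 7. On day 14 the livers were weighed and Giemsa-stained smears prepared. Amastigotes were counted per 500 liver cells and expressed as amastigotes per liver cell × mg liver. % inhibition was calculated versus untreated mice.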

The test system of data set [5] is Leishmania donovani. Nature of the data set: Antileishmanial activity against Leishmania donovani MHOM/ET/67/HU3 infected in BALB/c mouse at 0.2 mg/kg, iv for 5 days from day 7 postinfection measured after 14 days by Giemsa staining. The data set is classed as functional. The essentials:
as §1

Data set [6] deals with Leishmania donovani. As to the kind of experiment: Antileishmanial activity against Leishmania donovani MHOM/ET/67/HU3 infected in BALB/c mouse at 1.3 mg/kg, iv for 5 days from day 7 postinfection measured after 14 days by Giemsa staining. Type of data set: functional. The essentials:
as §1

Data set [7] deals with Leishmania donovani. As to the kind of experiment: Antileishmanial activity against Leishmania donovani MHOM/ET/67/HU3 infected in BALB/c mouse at 12.5 mg/kg, iv for 5 days from day 7 postinfection measured after 14 days by Giemsa staining. The data set is classed as functional. The gist of the method:
as §1

Data set [8] concerns Leishmania donovani. Nature of the data set: Antileishmanial activity against Leishmania donovani MHOM/ET/67/HU3 infected in BALB/c mouse at 4.1 mg/kg, iv for 5 days from day 7 postinfection measured after 14 days by Giemsa staining. Type of data set: functional. The essentials:
as §1

Data set [9] has as its system Leishmania donovani. Nature of the data set: Antileishmanial activity against Leishmania donovani MHOM/ET/67/HU3 infected in BALB/c mouse at 0.5 mg/kg, iv for 3 days from day 7 postinfection measured after 14 days by Giemsa staining. The data set is classed as functional. The essentials:
as §1

In data set [10] the test system is Leishmania donovani. Nature of the data set: Antileishmanial activity against Leishmania donovani MHOM/ET/67/HU3 infected in BALB/c mouse at 1.5 mg/kg, iv for 3 days from day 7 postinfection measured after 14 days by Giemsa staining. Type of data set: functional. The essentials:
as §1

The test system of data set [11] is Leishmania donovani. As to the kind of experiment: Antileishmanial activity against Leishmania donovani MHOM/ET/67/HU3 infected in BALB/c mouse at 50 mg/kg, po for 5 days from day 7 postinfection measured after 14 days by Giemsa staining. Type of data set: functional. The gist of the method: as §1
Data set [12] relates to Leishmania donovani. Nature of the data set: Antileishmanial activity against Leishmania donovani MHOM/ET/67/HU3 infected in BALB/c mouse at 2 mg/kg, iv for 5 days from day 7 postinfection measured after 14 days by Giemsa staining. The data set is classed as functional. The gist of the method: as §1
Data set [13] concerns Leishmania donovani. Nature of the data set: Antileishmanial activity against Leishmania donovani MHOM/ET/67/HU3 infected in BALB/c mouse at 15 mg/kg, sc for 5 days from day 7 postinfection measured after 14 days by Giemsa staining. Type of data set: functional, organism-based. Further details: dose 15 mg/kg. The essentials:
as §1

Where [14] appears, read: Leishmania donovani, MHOM/ET/67/L82, Spleen, 72 h.

As to `CCn1c(=O)/c(=C/C=c2\nc3c(o2)=CC=CN3C)s/c1=C\c1sc2ccc(F)cc2[n+]1C`, the selectivity ratio in data set [1] was 27. Besides, the IC50 with L6 (Rattus norvegicus, L6, 72 h) was determined as 28500 nM; in the data set with Leishmania donovani [2] (setting [14]), 1040 nM.
For `CCn1c(=O)/c(=C2\Sc3ccccc3N2C)s/c1=C\c1cccc[n+]1CC`, in data set [1], the selectivity ratio was determined as 450. Besides, the IC50 in the data set with L6 (Rattus norvegicus, L6, 72 h) came to 115000 nM; with Leishmania donovani [2] (setting [14]), 255 nM.
As to `CCN1C(=O)/C(=C/C=C2\Sc3ccccc3N2C)S/C1=N\c1sc2ccccc2[n+]1C`, the selectivity ratio in data set [1] was found to be 2990. The IC50 came to 156000 nM with L6 (Rattus norvegicus, L6, 72 h); 4690 nM in the data set with Leishmania donovani [3]; 52 nM in the data set on Leishmania donovani [2] (setting [14]).
Consider `CCn1c(=O)/c(=C/N=c2\ccccn2C)s/c1=C\c1sc2ccc(F)cc2[n+]1C`, for which the selectivity ratio in [1] came out at 16. The IC50 in the data set on L6 (Rattus norvegicus, L6, 72 h) was found to be 31700 nM; in the data set on Leishmania donovani [2] (setting [14]), 2020 nM.
As to `CCCCCCCCCCCCCCCCOP(=O)([O-])OCC[N+](C)(C)C` [MILTEFOSINE], the IC50 came out at 811 nM in the data set on Leishmania donovani [3] and 430 nM in the data set with Leishmania donovani [2] (setting [14]).
Regarding `CCn1c(=O)/c(=C/C=C2\Sc3ccccc3N2C)s/c1=C\c1sc2ccc(F)cc2[n+]1C.[Cl-]`, at 50 mg/kg the inhibition in vivo in the data set with Leishmania donovani [4] was 31.4%. In data set [1], the “Ratio IC50” value was greater than 15000. Besides, in the data set on Leishmania donovani [5], the inhibition in vivo at 0.2 mg/kg came to 16.1%. In addition, the figures for the IC50 in the data set on L6 (l6), in the data set on Leishmania donovani [3] and in the data set with Leishmania donovani [2] were greater than 174000 nM, 353 nM and 11 nM, respectively. Also, the inhibition in vivo at 1.3 mg/kg with Leishmania donovani [6] worked out at 94.9%. This compound also yielded an inhibition in vivo at 12.5 mg/kg in the data set with Leishmania donovani [7] of 95.4%. Further, 4.1 mg/kg produced 97.2% inhibition in vivo in the data set on Leishmania donovani [8].
For the compound `CCn1c(=O)/c(=C/C=C2\Sc3ccccc3N2C)s/c1=C\c1sc2ccc(F)cc2[n+]1C.O=C([O-])/C=C\C(=O)O`, in data set [1], the “Ratio IC50” value is given as 2870. Moreover, the IC50 stood at 71700 nM with L6 (l6) and 25 nM in the data set on Leishmania donovani [2].
As to `CCn1c(=O)/c(=C/C=c2\nc3c(o2)=CC=CN3C)s/c1=C\c1sc2ccccc2[n+]1C`, in data set [1], the selectivity ratio was found to be 40. In addition, the IC50 was determined as 27200 nM with L6 (Rattus norvegicus, L6, 72 h) and 677 nM in the data set on Leishmania donovani [2] (setting [14]).
Consider `CCn1c(=O)/c(=C/N=c2\scc(C)n2C)s/c1=C\c1sc2ccc(F)cc2[n+]1C`, for which the selectivity ratio in [1] came out at 91. The IC50 in the data set with L6 (Rattus norvegicus, L6, 72 h) was 16500 nM; in the data set with Leishmania donovani [2] (setting [14]), 182 nM.
For `CCCN1C=CC=c2o/c(=C/C=c3\s/c(=C\c4sc5ccccc5[n+]4C)n(CC)c3=O)nc21` the same measures were 2, 1440 nM and 690 nM.
Take `C[C@@H]1[C@H](O)[C@@H](C)/C=C/C=C/C=C/C=C/C=C/C=C/C=C/[C@H](O[C@@H]2O[C@H](C)[C@@H](O)[C@H](N)[C@@H]2O)C[C@@H]2O[C@](O)(C[C@@H](O)C[C@@H](O)[C@H](O)CC[C@@H](O)C[C@@H](O)CC(=O)O[C@H]1C)C[C@H](O)[C@H]2C(=O)O` [AMPHOTERICIN B]: the inhibition in vivo at 0.5 mg/kg in the data set on Leishmania donovani [9] worked out at 78.6%. In the data set with Leishmania donovani [10], this compound came in with an inhibition in vivo at 1.5 mg/kg of 95.5%.
On to `CCN1C(=O)/C(=C/C=C2\Sc3ccccc3N2C)S/C1=N\c1sc2ccc(Cl)cc2[n+]1C`, for which the inhibition in vivo at 50 mg/kg with Leishmania donovani [4] stood at 18.2%. The selectivity ratio in data set [1] came to 757. In addition, the IC50 was 21200 nM with L6 (Rattus norvegicus, L6, 72 h); 80 nM in the data set on Leishmania donovani [3]; 28 nM in the data set on Leishmania donovani [2] (setting [14]).
`CCn1c(=O)/c(=C/C=C2\Sc3ccccc3N2C)s/c1=C\c1sc2ccc(F)cc2[n+]1C.CS(=O)(=O)[O-]`: the “Ratio IC50” value in [1] came to 4225. In the data set with Leishmania donovani [11], this compound yielded an inhibition in vivo at 50 mg/kg of 28%. The IC50 with L6 (l6) was found to be 84500 nM; in the data set on Leishmania donovani [2] it was 20 nM. In the data set with Leishmania donovani [12], this compound displayed an inhibition in vivo at 2 mg/kg of 46.4%.
For `CCn1c(=O)/c(=C/C=C2\Sc3ccccc3N2C)s/c1=C\c1sc2ccccc2[n+]1C`, in data set [1], the selectivity ratio worked out at 75. Besides, the IC50 with L6 (Rattus norvegicus, L6, 72 h) turned out to be 7980 nM; with Leishmania donovani [2] (setting [14]), 106 nM.
`CN1/C(=C/C=c2\s/c(=C\c3sc4ccc(F)cc4[n+]3C)n(CCO)c2=O)Sc2ccccc21`: the selectivity ratio in data set [1] was greater than 15. In addition, the IC50 was greater than 169000 nM in the data set with L6 (Rattus norvegicus, L6, 72 h) and 11600 nM in the data set on Leishmania donovani [2] (setting [14]).
`CCn1c(=O)/c(=C/N=c2n(C)c3ccccc3n2C)s/c1=C\c1sc2ccc(F)cc2[n+]1C`: in [1], the selectivity ratio was determined as 627. In addition, the IC50 was 80900 nM in the data set on L6 (Rattus norvegicus, L6, 72 h) and 129 nM with Leishmania donovani [2] (setting [14]).
The like results for `CCn1c(=O)/c(=C/N=c2\sc(C)cn2C)s/c1=C\c1sc2ccc(F)cc2[n+]1C` were, in that order, 88, 10400 nM and 118 nM.
In turn, “D-gluconic acid, 2,4:2',4'-O-[oxybis-oxidostibylidyne]bis-, trisodium salt, nonahydrate” displayed an inhibition with Leishmania donovani [13] of 62%.
Consider `CCCCN1C=CC=c2o/c(=C/C=c3\s/c(=C\c4sc5ccccc5[n+]4CC)n(CCC)c3=O)nc21`, for which the selectivity ratio in [1] came to 99. Further, the IC50 in the data set on L6 (Rattus norvegicus, L6, 72 h) came to 2070 nM; in the data set with Leishmania donovani [2] (setting [14]), 21 nM.
